Assay outcomes from PubChem.
Only some compounds are listed: those with a hit (about 1.9% of all), similar ones and a draw of the others.
M5 antag – CHRM5 antagonism in calcium assay; hit rate 0.59% among 360,000; P08912; CHO-hM5 cells, Fluo-8 calcium fluorescence, ACh EC80; inhibition, % at 3 µM;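 active = inhibition above a per-plate cutoff, the mean of that plate's test compounds plus 3 SD, cut at about 27% in these data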
Target sequence (P08912 whole entry, looked up): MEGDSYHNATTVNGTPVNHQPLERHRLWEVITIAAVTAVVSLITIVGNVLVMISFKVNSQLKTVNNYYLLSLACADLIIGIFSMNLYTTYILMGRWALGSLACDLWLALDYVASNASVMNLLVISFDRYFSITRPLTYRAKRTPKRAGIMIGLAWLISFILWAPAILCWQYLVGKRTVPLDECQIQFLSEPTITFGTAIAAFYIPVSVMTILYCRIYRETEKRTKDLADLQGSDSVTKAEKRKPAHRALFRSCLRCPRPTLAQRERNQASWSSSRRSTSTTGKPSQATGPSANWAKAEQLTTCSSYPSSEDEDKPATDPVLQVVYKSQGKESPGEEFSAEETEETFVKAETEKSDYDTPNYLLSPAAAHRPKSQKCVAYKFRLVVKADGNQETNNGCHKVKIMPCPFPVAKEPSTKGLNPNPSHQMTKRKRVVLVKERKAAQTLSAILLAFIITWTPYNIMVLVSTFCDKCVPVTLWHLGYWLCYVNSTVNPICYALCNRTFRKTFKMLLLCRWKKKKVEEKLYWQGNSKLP
M4 PAM – CHRM4 positive allosteric modulation | activation, % at 3 µM | P08173 | CHO-K1 hM4/Gqi5, Fluo-8 calcium fluorescence, ACh EC20; 0% = ACh EC20, 100% = maximal ACh | AID 624126 | hit rate 0.4% among 360,000;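 active = activation above its plate's cutoff, the mean activation of sample wells plus 3 SD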
CHRM4 agonist – CHRM4 agonism in calcium assay | P08173 | CHO-K1 hM4/Gqi5, Fluo-8 calcium fluorescence; vehicle 0%, full acetylcholine response 100% | activation, % at 3 µM | hit rate 0.14% among 360,000 | AID 624127;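 active = activation above the run mean over all test wells plus 3 SD, cut at about 32% in these data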;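 note: peak over basal fluorescence ratio per well then scaled between controls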
M5 ag – agonists of human muscarinic M5 receptor (CHRM5); P08912; CHO-K1 hM5 cells, Fluo-8 calcium fluorescence; 0% DMSO wells, 100% maximal acetylcholine response; activation, % at 3 µM; hit rate 0.19% among 360,000;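 active = activation above the run's mean over test compounds plus 3 SD, cut at about 23% in these data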;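 note: signal is peak over basal fluorescence ratio across the kinetic read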
M5 PAM – CHRM5 positive allosteric modulation. P08912. CHO-K1 hM5, Fluo-8 calcium, ACh EC20 PAM; 0% = ACh EC20, 100% = ACh EC100. activation, % at 3 µM. hit rate 0.3% among 360,000. AID 624038;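 active = activation above the run cutoff, the mean activation of all test compounds plus 3 SD, cut at about 18% in these data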
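Assay system – human M5 receptor in CHO-K1 cells · Read-out – % activation, ACh-normalized · Technique – Fluo-8 calcium fluorescence · Dosing – single-point, 3 µM nominal · Incubation – Fluo-8 loading 80 min at 37 °C plus 30 min room temperature · Repeats – singlicate, one well per test compound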
CHRM4 antagonist – antagonists of human muscarinic M4 receptor (CHRM4); P08173; CHO-hM4 cells, ACh EC80, Fluo-8 calcium fluorescence; inhibition, % at 3 µM; hit rate 0.73% among 360,000; AID 624125;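 active = inhibition above its plate's cutoff, the mean inhibition of sample wells plus 3 SD, cut at about 27% in these data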
Hits are given with their value; - = inactive.

SMILES	M5 antag	M4 PAM	CHRM4 agonist	M5 ag	M5 PAM	CHRM4 antagonist
Cc1cc(C)c2cc(C#N)c(NCCNC(=O)c3cccnc3)nc2c1	-	-	-	-	-	-
CCCCCCCCCCCCCCCCn1cc[n+](C)c1	48.0	-	-	-	-	30.1
CCC(=O)N1CCCc2cc(S(=O)(=O)N3CCN(c4ncccn4)CC3)ccc21	-	-	-	-	-	-
CC(C)(C)n1nnnc1C(c1cccc(C#N)c1)N1CCN2CCCC2C1 (stereo not given)	-	-	-	-	-	-
CCCCCNC(=O)C(CCc1ccccc1)n1c(=O)c(-c2cc3ccccc3[nH]2)nc2ccccc21 (stereo not given)	-	-	-	-	-	-
CCOc1ccc(CCN2C(=S)N([C@@H](Cc3ccc(O)cc3)CN3CCC[C@@H]3CN3C(=S)NC[C@@H]3CC(C)C)C[C@@H]2Cc2ccc(O)cc2)cc1	-	-	-	-	-	-
CCCCn1nnnc1C(c1ccccc1OC(F)(F)F)N1CCN(C/C=C/c2ccccc2)CC1 (stereo not given)	-	-	-	-	-	-
O=C1Nc2ccccc2-n2nnnc2C1N1CCN(CCN2CCOCC2)CC1 (stereo not given)	-	-	-	-	-	-
CC[N+](C)(CC)CCOC(=O)C1c2ccccc2Oc2ccccc21	98.7	-	-	-	-	99.3
CCN1CCCC(OC(=O)C(c2ccccc2)c2ccccc2)C1 (stereo not given)	57.3	-	-	-	-	32.1
C[C@@H](NC(=O)[C@@H]1CCCN1C(=O)[C@@H]1CCCN1C(=O)c1cccc(Cl)c1)c1ccccc1	-	-	-	-	-	-
COc1cccc(CN(C)C(=O)c2ccc(OCC(=O)Nc3cccc(C(F)(F)F)c3)c(OC)c2)c1	29	-	-	-	-	-
COc1ccc(NC(=S)NCc2cccnc2)cc1OC	-	23	-	-	20	-
Cc1ccc2c(c1)C(=O)N1[C@H]3c4ccccc4OC[C@@H]3[C@H](c3ccccc3)[C@]1(C)C(=O)N2	-	-	-	-	-	53
N=C1/C(=C\c2coc3ccccc3c2=O)C(=O)N=C2SC(c3ccncc3)=NN12	51.5	-	41.2	65.0	-	28.3
Cc1ccc(NC(=O)C2(C)CCN2C(=O)CCC2CCCC2)cc1C (stereo not given)	-	-	-	-	-	-
COc1ccc(OC)c(NC(=O)c2nc(S(=O)(=O)Cc3ccccc3)ncc2Cl)c1	-	-	-	-	-	44.3
Cc1sc2ncnc(N/N=C/c3ccccc3O)c2c1C	-	30	-	-	-	-
CC1CN=C(NS(=O)(=O)c2ccccc2)N1 (stereo not given)	-	-	-	-	-	-
N#CC1=C(N)OC(c2ccccc2)=C(C#N)C1c1ccc2c(c1)OCO2 (stereo not given)	-	-	-	-	-	-
CC(=NO)c1ccc2c(c1)Cc1cc([N+](=O)[O-])ccc1-2	-	-	-	-	-	-
CC(C)c1cc(-c2cc(C(=O)NCc3ccccc3)on2)nc(NCC2CC2)n1	28	-	43	36	-	41
Cc1cc(C)n2nc(SCC(=O)N3CCCC3)nc2n1	-	-	-	-	24.4	-
CCOC(=O)C1CCCN(C(=O)c2ccc3c(c2)C(C)(C)CCC3(C)C)CC1 (stereo not given)	-	-	-	-	-	-
CCCCCCCCCCn1ccc(=N)cc1	-	-	-	-	-	38
SMILES	M5 antag	M4 PAM	CHRM4 agonist	M5 ag	M5 PAM	CHRM4 antagonist
C=CC[C@@H](CC(=O)N[C@@H](CO)Cc1ccccc1)C(=O)N[C@@H](C)COC(=O)[C@@H](CC=C)Cc1ccc(F)cc1	-	-	-	-	-	-
O=c1c(/C=N\NS(=O)(=O)c2ccccc2)coc2ccc(Cl)cc12	35.1	-	-	-	-	-
Cc1cccc(C)c1NC(=O)CN(C)C(=O)c1ccc(OCc2ccccc2)cc1	-	16	-	-	-	-
CN(CCOC(=O)C1c2ccccc2Oc2ccccc21)C(C)(C)C	98.3	-	-	-	-	99.0
COc1cccc(OCC(=O)Nc2ccncc2)c1	-	-	-	-	-	-
Cc1cccc(C)c1NC(=O)C(C1CC1)n1c(-c2ccc(-c3ccccc3)cc2)nc2ccccc21 (stereo not given)	-	-	-	-	-	-
O=[N+]([O-])c1ccc(Oc2ccc(S(=O)(=O)Nc3ccccc3)cc2)cc1	43	-	39	-	-	53
COC(=O)c1ccc(S(=O)(=O)N2CCN(CCO)CC2)n1C	-	-	-	-	25	-
O=C(CCNC(=O)N1CC(=O)Nc2ccccc21)NCCc1cccc(F)c1	-	-	-	-	-	-
N#CC(C#N)=C1C=C2C=C(N3CCOCC3)CCC2CC1 (stereo not given)	-	-	52	37	-	29
Cc1ccccc1NS(=O)(=O)c1ccc2c(c1)NC(=O)CO2	-	-	-	-	-	-
COc1ccc(N2CCN(S(=O)(=O)c3c(C)nc4sccn4c3=O)CC2)cc1	-	-	-	-	-	-
COc1ccc(NC(=O)c2sc(=O)n(Cc3ccccc3C#N)c2C)cc1OC	-	-	-	-	-	-
COC(=O)c1cc(S(=O)(=O)Nc2ccc(C)cn2)c[nH]1	27.4	-	-	-	-	-
CN(C)CCCOC(=O)C1c2ccccc2Oc2ccccc21	97.2	-	-	-	-	94.6
Nc1ncnc(N)c1NC(=O)c1ccc(OCc2ccccc2)cc1	-	-	-	-	-	-
CN1CCN(c2ccccc2/C=C2/C(=O)Nc3ccccc32)CC1	83	-	-	-	-	-
O=c1cc(-c2ccc(O)cc2)oc2ccccc12	-	-	-	-	-	-
COc1cc(C(=O)OCC(=O)Nc2ccc3c(c2)OC(F)(F)O3)ccc1OCc1c(C)noc1C	-	-	-	-	32	-
O=C(CCCN1CCC(c2ccccc2)C1)c1ccc2c(c1)OCCO2 (stereo not given)	-	-	-	-	-	27
